Assay results reported in ChEMBL document CHEMBL4229342, “Synthesis of novel proxyphylline derivatives with dual Anti-Candida albicans and anticancer activity” (Eur J Med Chem, 2018).
In brackets after ≈: the same amount, converted by molar mass. Activity calls are given as the source filed them. No cut-off for these calls is given here.

Key:
[1] = test system: Candida albicans; assay: (§1) Antifungal activity against Candida albicans ATCC 90028 infected in Galleria mellonella larvae infected with 20 uM compound pre-treated cell suspensions assessed as melanization incubated in dark for 144 hrs at 30 degC and measured every 24 hrs (reference value: 65%); type: functional
[2] = In-vitro chitinolytic activity of the compound assessed as p-nitrophenyl release from N-acetyl-beta-D-glucosaminide at 20 uM by chitinolytic activity assay; type: functional
[3] = test system: Candida albicans; assay: Inhibition of biofilm formation of Candida albicans ATCC 90028 at 20 uM […] by XTT assay; type: functional
[4] = test system: Candida albicans; assay: Induction of chitinase release in Candida albicans ATCC 90028 assessed as p-nitrophenyl release from N-acetyl-beta-D-glucosaminide at 20 uM by chitinolytic activity assay; type: functional, organism-based
[5] = test system: Candida albicans; assay: as §1, with “reduction in larval hemocytes” for “melanization”, “by hematoxylin and eosin staining-based light microscopic analysis” for “(reference value: 65%)”; type: functional, organism-based
[6] = test system: Candida albicans; assay: as §1, with “reduction in fungal cell nodules” for “melanization incubated”, “by hematoxylin and eosin staining-based light microscopic analysis” for “(reference value: 65%)”; type: functional, organism-based
[7] = test system: Candida albicans; assay: Induction of apoptosis in Candida albicans ATCC 90028 planktonic forms assessed as effect on DNA content of necrotic cells at 4 to 16 ug/ml by ethidium bromide staining based gel electrophoresis and confocal laser scanning microscopy; type: functional, organism-based
[8] = test system: Candida albicans; assay: Fungicidal activity against Candida albicans ATCC 90028 assessed as log reduction in cell viability at 10 uM in RPMI medium in presence of sorbitol; type: functional
[9] = test system: Candida albicans; assay: Antifungal activity against Candida albicans ATCC 90028 assessed as reduction in cell viability at 8 uM at after 48 hrs in presence of ergosterol by XTT assay; type: functional
[10] = test system: Candida albicans; assay: Induction of apoptosis in Candida albicans ATCC 90028 protoplast assessed as viable cells at 20 uM after 48 hrs Annexin V-FITC/propidium iodide staining based flow cytometric analysis (reference value: 96.38 +/- 2.05%); type: functional
[11] = test system: Candida albicans; assay: Antibiofilm activity in Candida albicans ATCC 90028 assessed as increase in chitin distribution within biofilm cells at 20 uM after 18 hrs by calcofluor white staining-based confocal laser scanning microscopic analysis; type: functional, organism-based
[12] = test system: Candida albicans; assay: Induction of apoptosis in Candida albicans ATCC 90028 protoplast assessed as necrotic cells at 20 uM after 48 hrs Annexin V-FITC/propidium iodide staining based flow cytometric analysis (reference value: 0.33 +/- 0.20%); type: functional
[13] = test system: Candida albicans; assay: Disruption of cell wall in Candida albicans SC5314 assessed as decrease in chitin level after 18 hrs by calcofluor white staining-based flow cytometric analysis; type: functional, organism-based
[14] = test system: Candida albicans; assay: as §1, with “reduction in fungal burden” for “melanization incubated”, “by hematoxylin and eosin staining-based light microscopic analysis” for “(reference value: 65%)”; type: functional, organism-based
[15] = test system: Candida albicans; assay: Induction of apoptosis in Candida albicans ATCC 90028 protoplast assessed as late apoptotic cells at 20 uM after 48 hrs Annexin V-FITC/propidium iodide staining based flow cytometric analysis (reference value: 0.3 +/- 0.30%); type: functional
[16] = test system: Candida albicans; assay: Effect on dilpoid nuclei level in Candida albicans ATCC 90028 planktonic forms at 16 ug/ml by ethidium bromide staining based gel electrophoresis and confocal laser scanning microscopy; type: functional, organism-based
[17] = test system: CCRF-CEM; assay: Antiproliferative activity against human CCRF-CEM cells after 72 hrs by MTT assay; type: functional, cell-based
In short: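 EC50 was derived from a repeat 72 h MTT assay in CCRF-CEM or MCF-7 cells. It is the concentration killing 50% of tumour cells compared with control cells incubated without inhibitor in 0.5% DMSO.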

[18] = test system: Candida albicans; assay: Fungicidal activity against Candida albicans ATCC 90028 assessed as reduction in cell viability in RPMI medium in absence of sorbitol; type: functional
[19] = test system: Candida albicans; assay: Antifungal activity against Candida albicans ATCC 90028 infected in Galleria mellonella larvae infected with 20 uM compound pre-treated cell suspensions assessed as cocoon formation incubated in dark for 144 hrs at 30 degC and measured every 24 hrs (reference value: 65%); type: organism-based
[20] = test system: Candida albicans; assay: Disruption of cell wall in Candida albicans SC5314 assessed as decrease in chitin level by measuring chitin mean staining index at 20 uM after 18 hrs by calcofluor white staining-based flow cytometric analysis (reference value: 496 +/- 51); type: functional
[21] = test system: Candida albicans; assay: Induction of apoptosis in Candida albicans ATCC 90028 planktonic forms assessed as effect on DNA content of necrotic cells at 1 to 128 ug/ml by ethidium bromide staining based gel electrophoresis and confocal laser scanning microscopy; type: functional, organism-based
[22] = test system: Candida albicans; assay: as §1, with “31” for “20”, “reduction in larval hemocytes” for “melanization”, “by hematoxylin and eosin staining-based light microscopic analysis” for “(reference value: 65%)”; type: functional, organism-based
[23] = test system: Candida albicans; assay: Antibiofilm activity in Candida albicans ATCC 90028 assessed as increase in chitin distribution within biofilm cells at 248 uM after 18 hrs by calcofluor white staining-based confocal laser scanning microscopic analysis; type: functional, organism-based
[24] = In-vitro chitinolytic activity of the compound assessed as p-nitrophenyl release from N-acetyl-beta-D-glucosaminide at 248 uM by chitinolytic activity assay; type: functional
[25] = test system: Candida albicans; assay: Induction of exochitinase release in Candida albicans ATCC 90028 assessed as p-nitrophenyl release from chitobioside substrate C at 248 uM by chitinolytic activity assay; type: functional, organism-based
[26] = test system: Candida albicans; assay: Antibiofilm activity in Candida albicans ATCC 90028 assessed as beta-glucan uniform distribution at 248 uM after 18 hrs by Congo red staining-based confocal laser scanning microscopic analysis; type: functional, organism-based
In short: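 Mature C. albicans biofilm cells were stained with 2% Congo Red to detect β-glucan exposure. They were imaged by confocal laser scanning microscopy as fluorescence and fluorescence/DIC overlays. Treated biofilms were compared with untreated control biofilm.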

[27] = test system: Candida albicans; assay: (§2) Antifungal activity against Candida albicans ATCC 90028 infected in Galleria mellonella larvae infected with 31 uM compound pre-treated cell suspensions assessed as reduction in fungal burden in dark for 144 hrs at 30 degC and measured every 24 hrs by hematoxylin and eosin staining-based light microscopic analysis; type: functional, organism-based
[28] = test system: Candida albicans; assay: Inhibition of biofilm formation of Candida albicans ATCC 90028 up to 248 uM […] by XTT assay; type: functional, organism-based
[29] = test system: Candida albicans; assay: as §2, with “fat body formation” for “fungal burden”; type: functional, organism-based
[30] = test system: Candida albicans; assay: Induction of apoptosis in Candida albicans ATCC 90028 protoplast assessed as viable cells at 248 uM after 48 hrs Annexin V-FITC/propidium iodide staining based flow cytometric analysis (reference value: 96.38 +/- 2.05%); type: functional
[31] = test system: Candida albicans; assay: Antifungal activity against Candida albicans ATCC 90028 infected in Galleria mellonella larvae infected with 31 uM compound pre-treated cell suspensions assessed as larvae survival incubated in dark for 144 hrs at 30 degC and measured every 24 hrs (reference value: 80%); type: functional
[32] = test system: Candida albicans; assay: Disruption of cell wall in Candida albicans SC5314 assessed as decrease in chitin level by measuring chitin mean staining index at 248 uM after 18 hrs by calcofluor white staining-based flow cytometric analysis (reference value: 496 +/- 51); type: functional
[33] = test system: Candida albicans; assay: Induction of endochitinase release in Candida albicans ATCC 90028 assessed as p-nitrophenyl release from triacetylochitotriose substrate A at 248 uM by chitinolytic activity assay; type: functional, organism-based

In the case of CC(Cn1cnc2c1c(=O)n(C)c(=O)n2C)OCc1cn(CCCn2nc3c(Br)c(Br)c(Br)c(Br)c3n2)nn1 (stereo not drawn), the Activity [1] is reported as 80%, the Activity [2] is reported as 0.01 to 0.03 µmol/min and the inhibition at 20 µM [3] is reported as 47%. The Activity [4] was “inactive”, the Activity [5] was “Active” and the Activity [6] was “Active”. The Activity [7] was “inactive”, the “log(activity)” value [8] was 6.74 and the Activity [9] was 68%. The Activity [10] was 2.87%, the Activity [11] was “Active” and the Activity [12] was 93.94%. The Activity [13] was “Dose-dependent effect”, the Activity [14] was “Active” and the Activity [15] was 0.22%. The Activity [16] was “inactive”, the EC50 [17] was 6.5 µM and the MFC [18] was 5 µM (≈ 3.97 µg/mL). It also gave an Activity [19] of 98% and an Activity_index [20] of 370.
For CC(CN1c2ccccc2Sc2ccccc21)OC(=O)OC(C)Cn1cnc2c1c(=O)n(C)c(=O)n2C (stereo not drawn), the Activity [21] was “inactive”, the Activity [22] was “Active” and the Activity [23] was “Active”. For the same compound, the Activity [24] was 0.01 to 0.03 µmol/min, the Activity [25] was “inactive” and the Activity [26] was “inactive”. For the same compound, the Activity [27] was “Active”, the inhibition [28] was “inactive” and the Activity [29] was “Active”. For the same compound, the Activity [30] was 2.8%, the survival at 31 µM [31] was 95% and the Activity_index [32] was 550. For the same compound, the Activity [33] was “inactive”.
